pIC50: −log10 of the molar value. Activity calls are given as the source filed them. The rule behind the calls is not given here.
Tests used:
[1] = Metabolic stability in mouse liver microsomes assessed as half life at 1 uM measured upto 45 mins in presence of NADPH by LC-MS/MS analysis; assay type: ADME, Microsome; settings: 0.75 h
Summary of the method: (§1)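 Pooled liver microsomes from each species: 1 μM compound with 0.5 mg/mL microsomes and 1.7 mM NADPH in 0.1 M K-phosphate, pH 7.4, 5 mM MgCl2, 37 °C. Sampled at 0, 5, 10, 15, 30 and 45 min with cold ACN quench. No-NADPH incubation as negative control; ketanserin as positive control. LC-MS/MS; half-life from ln(remaining) versus time.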

VCaP = assay: Growth inhibition in human VCaP cells incubated for 4 days by WST-8 assay; assay type: functional, cell-based; settings: 96 h
[2] = Metabolic stability in mouse hepatocytes assessed as half life at 1 uM measured upto 120 mins in presence of NADPH by LC-MS/MS analysis; assay type: ADME, cell-based, Hepatocyte; settings: 2 h
Mus musculus [3] = assay: In vivo induction of androgen receptor degradation in human VCaP cells xenografted in CB17 SCID mouse assessed as reduction in TMPRSS2 mRNA level at 12.5 mg/kg, po measured after 6 to 24 hrs by qRT-PCR analysis; assay type: functional, organism-based; settings: time 6-24 hrs
[4] = Cmax in Beagle dog at 3 mg/kg, po measured up to 24 hrs by LC-MS/MS analysis; assay type: ADME, organism-based, Canis lupus familiaris; parameters: time < 24 hrs, dose 3 mg/kg, route po; settings: in vivo
Summary of the method: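 Male Beagle dogs dosed orally at 3 mg/kg in 90% PEG400 + 10% Cremophor.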

[5] = Drug concentration in CB17 SCID mouse tumor xenografted with human VCaP cells at 12.5 mg/kg, po measured after 24 hrs by LC-MS/MS analysis; assay type: ADME, organism-based, Neoplasm; settings: read-out: Ct
Summary of the method: (§2)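 SCID mice bearing one VCaP tumour each given a single oral 12.5 mg/kg dose in 100% PEG200. Plasma and tumour tissue collected at 6 and 24 h, 3 mice per time point. Values are mean ± SD.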

[6] = Drug concentration in ICR mouse plasma at 10 mg/kg, po measured after 1 hr; assay type: ADME, organism-based
Summary of the method: (§3)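 Mice given a single 10 mg/kg dose by oral gavage, 3 mice per time point. Plasma drug levels measured at 1, 3, 6 and 24 h; mean ± SD reported.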

[7] = Downregulation of KLK3 gene expression in human LNCaP cells at 0.3 nM incubated for 24 hrs by qRT-PCR analysis; assay type: functional
Summary of the method: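 LNCaP cells (RPMI 1640) or VCaP cells (DMEM Glutamax), both with 10% FBS, treated for 24 h. KLK3 mRNA measured by qRT-PCR and calculated by the comparative CT method against GAPDH and vehicle.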

LNCaP [8] = assay: Induction of androgen receptor degradation in human LNCaP cells at 100 nM pretreated with ARi-12 for 2 hrs followed by compound addition and 3 hrs by Western blot analysis; assay type: functional, cell-based; settings: time 5.0 hrs
Summary of the method: (§4)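 LNCaP or VCaP cells pretreated 2 h with DMSO, ARi-12 (10 μM), thalidomide (10 μM), MG-132 (3 μM) or MLN4924 (0.5 μM), then given degrader at 100 nM for 3 h. AR measured by Western blot with GAPDH as loading control.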

[9] = Drug concentration in ICR mouse plasma at 10 mg/kg, po measured after 3 hrs; assay type: ADME, organism-based; summary of the method: as §3
[10] = Metabolic stability in rat liver microsomes assessed as half life at 1 uM measured upto 45 mins in presence of NADPH by LC-MS/MS analysis; assay type: ADME, Microsome; settings: 0.75 h; summary of the method: as §1
[11] = Drug concentration in CB17 SCID mouse plasma xenografted with human VCaP cells at 12.5 mg/kg, po measured after 6 hrs by LC-MS/MS analysis; assay type: ADME, organism-based; summary of the method: as §2
[12] = Clearance in Beagle dog at 1 mg/kg, iv measured upto 24 hrs by LC-MS/MS analysis; assay type: ADME, organism-based, Canis lupus familiaris; settings: in vivo
Summary of the method: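 Male ICR mice (2 mg/kg), male SD rats (1 mg/kg) or male Beagle dogs (1 mg/kg) given a single intravenous dose in 10% PEG400 + 90% PBS adjusted to pH 8.0 with NaOH.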

[13] = Drug concentration in ICR mouse plasma at 10 mg/kg, po measured after 6 hrs; assay type: ADME, organism-based; summary of the method: as §3
Mus musculus [14] = assay: In vivo induction of androgen receptor degradation in human VCaP cells xenografted in CB17 SCID mouse assessed as reduction in KLK3 mRNA level at 12.5 mg/kg, po measured after 6 to 24 hrs by qRT-PCR analysis; assay type: functional, organism-based; settings: time 6-24 hrs
[15] = Metabolic stability in dog liver microsomes assessed as half life at 1 uM measured upto 45 mins in presence of NADPH by LC-MS/MS analysis; assay type: ADME, Canis lupus familiaris, Microsome; settings: 0.75 h; summary of the method: as §1
LNCaP [16] = assay: Induction of androgen receptor degradation in human LNCaP cells at 100 nM pretreated with MG132 for 2 hrs followed by compound addition and 3 hrs by Western blot analysis; assay type: functional, cell-based; settings: time 5.0 hrs; summary of the method: as §4
Cytochrome P450 2C8 = molecular target: T1, Cytochrome P450 2C8 (Homo sapiens, UniProt P10632); assay: Inhibition of CYP2C8 in human liver microsomes preincubated for 5 mins followed by NADPH addition and measured after 20 mins by LC/MS analysis; assay type: ADME, Microsome
T1 sequence (P10632 whole entry): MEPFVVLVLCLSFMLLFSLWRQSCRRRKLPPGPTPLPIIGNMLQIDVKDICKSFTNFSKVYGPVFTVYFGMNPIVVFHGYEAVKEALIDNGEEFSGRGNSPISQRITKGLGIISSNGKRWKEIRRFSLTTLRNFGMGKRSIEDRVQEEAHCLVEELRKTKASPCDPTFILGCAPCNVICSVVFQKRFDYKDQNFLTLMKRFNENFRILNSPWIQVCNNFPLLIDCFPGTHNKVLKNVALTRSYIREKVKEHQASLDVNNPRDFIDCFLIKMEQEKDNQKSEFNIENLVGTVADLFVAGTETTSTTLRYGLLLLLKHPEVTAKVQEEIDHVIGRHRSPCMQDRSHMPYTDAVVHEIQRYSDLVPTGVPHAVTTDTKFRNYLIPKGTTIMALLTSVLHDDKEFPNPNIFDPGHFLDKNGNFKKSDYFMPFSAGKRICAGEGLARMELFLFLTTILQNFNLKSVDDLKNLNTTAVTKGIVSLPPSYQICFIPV

Cytochrome P450 2B6 = molecular target: T2, Cytochrome P450 2B6 (Homo sapiens, UniProt P20813); assay: Inhibition of CYP2B6 in human liver microsomes preincubated for 5 mins followed by NADPH addition and measured after 10 mins by LC/MS analysis; assay type: ADME, Microsome
T2 sequence (P20813 whole entry): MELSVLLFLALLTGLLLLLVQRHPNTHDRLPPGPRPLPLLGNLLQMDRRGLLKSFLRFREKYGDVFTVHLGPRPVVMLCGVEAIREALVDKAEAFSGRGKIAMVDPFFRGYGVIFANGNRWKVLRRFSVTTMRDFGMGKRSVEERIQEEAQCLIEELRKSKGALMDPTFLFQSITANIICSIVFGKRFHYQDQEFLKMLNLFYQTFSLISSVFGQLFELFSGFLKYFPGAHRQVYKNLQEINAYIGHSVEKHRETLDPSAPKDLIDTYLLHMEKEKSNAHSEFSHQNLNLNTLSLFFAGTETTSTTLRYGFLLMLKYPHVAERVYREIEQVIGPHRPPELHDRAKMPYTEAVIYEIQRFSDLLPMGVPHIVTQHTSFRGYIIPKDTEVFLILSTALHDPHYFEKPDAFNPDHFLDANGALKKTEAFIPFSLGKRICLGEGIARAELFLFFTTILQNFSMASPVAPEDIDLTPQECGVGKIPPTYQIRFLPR

C[C@H]1CC2(CCN(c3ccc(C(=O)N4CCN(C5CN(c6ccc7c(c6)C(=O)N(C6CCC(=O)NC6=O)C7=O)C5)CC4)cc3)CC2)CN1c1ccc(C#N)c(Cl)c1 (some centres undefined)
t1/2 [1]: > 1 h
pIC50 (VCaP): 8.00
t1/2 [2]: > 2 h
Activity (Mus musculus [3]): Active
Cmax [4]: 294 ng/mL
concentration at 24 h [5]: 183 ng/mL
concentration at 1 h [6]: 495 ng/mL
Activity [7]: 53%
Activity (LNCaP [8]): inactive
concentration at 3 h [9]: 664 ng/mL
t1/2 [10]: > 1 h
concentration at 6 h [11]: 985 ng/mL
clearance [12]: 4.6 mL/min/kg
concentration at 6 h [13]: 369 ng/mL
Activity (Mus musculus [14]): Active
t1/2 [15]: > 1 h
Activity (LNCaP [16]): inactive
pIC50 (Cytochrome P450 2C8): < 5.00
pIC50 (Cytochrome P450 2B6): < 5.00

Source: ChEMBL document CHEMBL5331127, “Discovery of ARD-2051 as a Potent and Orally Efficacious Proteolysis Targeting Chimera (PROTAC) Degrader of Androgen Receptor for the Treatment of Advanced Prostate Cancer” (J Med Chem, 2023)
